S1P3 ag: human S1P3 receptor agonists, primary screen, cell-based, primary and confirmation, NFAT-BLA reporter. S1P3 NFAT-BLA reporter cells, agonism, FRET ratio; relative to 1 µM S1P, basal subtracted. 60,000 compounds, 0.1% hits. activation, % at 4.5 µM. Sphingosine 1-phosphate receptor 3 (Homo sapiens), Q99500. AID 373, 2006;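 active = activation above the screen-wide mean plus 3 SD, cut at about 4.5% in these data, passing the limit was not always enough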
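Measure – % activation relative to 1 µM S1P (100%), per plate · System – stable CHO line with human S1P3, Gα16, NFAT-BLA reporter · Timing – cells plated overnight, compound 4 h 37 °C, substrate 2 h RT · Technique – fluorescent BLA substrate, ex 405 nm, em 460/535 nm ratio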
SF1 activator: activators of human SF-1, primary screen, cell-based, CHO-K1, Gal4-SF-1 LBD, luciferase luminescence; 65,000 compounds, 1.9% hits; AID 522, 2006; activation, % at 10 µM; CHO-K1 Gal4-SF-1 LBD luciferase reporter; % increase over DMSO SF-1-specific signal; Steroidogenic factor 1 (Homo sapiens), Q13285;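 active = activation above the mean activation of all tested compounds plus 3 SD, cut at about 50% in these data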
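Assay system – CHO-K1 cells with Gal4–hSF-1 LBD chimera plus Gal4-driven luciferase · Quantity – 4,000 cells per well · Times – compound added 1 h post-seeding, 20 h exposure at 37 °C, 5% CO2 · Measured by – luciferase light emission · Benchmarks – DMSO and mock-transfected background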
S1P1 ag pot: S1P1 agonists and agonism potentiators, primary screen, cell-based, primary and confirmation screens, CRE-bla reporter. Sphingosine 1-phosphate receptor 1 (Homo sapiens), P21453. S1P1 CRE-bla cells, forskolin, beta-lactamase FRET, potentiator mode; S1P1 agonist co-added at EC20, 2 nM; 100% = saturating reference agonist, 0% = basal. activation, % at 9.5 µM. 56,000 compounds, 0.57% hits;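 active = activation above a cutoff set at the mean activation of all tested compounds plus 3 SD, cut at about 54% in these data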;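 also: forskolin at 4 µM as EC80 and the EC20 agonist is SEW2871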
RORA act: activators of orphan receptor RORA, primary screen, cell-based, luminescence; Nuclear receptor ROR-alpha (Homo sapiens), P35398; CHO-K1 Gal4-RORA LBD luciferase reporter; percent increase over mock-subtracted basal signal; activation, % at 10 µM; 65,000 compounds, 1.5% hits; AID 560, 2006;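 active = activation above the mean of all tested compounds plus 3 SD, cut at about 49% in these data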
Target sequence (P35398 whole entry, looked up, the tested form may be a part): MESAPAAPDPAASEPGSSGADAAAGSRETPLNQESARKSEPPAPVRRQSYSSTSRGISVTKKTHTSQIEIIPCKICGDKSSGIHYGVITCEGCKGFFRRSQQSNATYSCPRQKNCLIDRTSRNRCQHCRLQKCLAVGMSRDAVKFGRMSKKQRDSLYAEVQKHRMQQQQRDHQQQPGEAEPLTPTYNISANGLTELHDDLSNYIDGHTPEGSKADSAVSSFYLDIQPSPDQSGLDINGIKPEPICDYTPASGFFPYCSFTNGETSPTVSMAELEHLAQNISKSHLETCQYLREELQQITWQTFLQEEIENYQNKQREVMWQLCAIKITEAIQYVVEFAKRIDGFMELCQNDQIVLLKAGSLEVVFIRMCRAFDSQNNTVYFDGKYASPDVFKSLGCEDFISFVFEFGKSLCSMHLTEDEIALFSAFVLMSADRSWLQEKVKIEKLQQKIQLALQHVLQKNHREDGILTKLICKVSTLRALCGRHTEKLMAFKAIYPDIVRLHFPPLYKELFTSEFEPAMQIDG
M1 antag: antagonists of rat M1 muscarinic receptor | Muscarinic acetylcholine receptor M1 (Rattus norvegicus), P08482 | CHO-M1 cells, Fluo-4 calcium, ACh EC80 antagonist mode; stronger effect = lower value | B-score at 10 µM | 64,000 compounds, 3.4% hits | AID 628, 2007;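 active = calcium fluorescence response, raw or row-and-column corrected B-score, differing from the plate sample mean either way at a set confidence level, mostly lower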
M1 ag: M1 muscarinic receptor agonists, primary screen, CHO-M1 cells, Fluo-4 calcium, agonist mode; AID 626, 2007; B-score at 10 µM; Muscarinic acetylcholine receptor M1; 64,000 compounds, 3% hits; Fluo-4 calcium fluorescence; stronger effect = higher value;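 active = fluorescence rise, raw or as B-score row- and column-corrected plate score, outside the 99.7% band of its plate's samples, either direction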
Of the large screens only hits and unclear results are named; the others gave an inactive call. Only some compounds are listed: those with a hit (about 8.8% of all), similar ones and a draw of the others.

CCCn1c(=O)[nH]c(=O)c2c1nc(-c1ccc3c(c1)OCCO3)n2CCN1CCOCC1	none
Cc1ccc(S(=O)(=O)Nc2c(C)n(C)n(-c3ccccc3)c2=O)cc1C(=O)NCc1ccccn1	none
COc1cccc(OC)c1C(=O)Nc1ccc2c(c1)OCCO2	none (no result: S1P1 ag pot)
COCCn1nnnc1C(c1ccc(Cl)cc1)N1CCSCC1 (stereo not given)	none (no result: M1 antag, M1 ag)
COc1ccc(NC(=O)c2cc(-c3cccs3)on2)cc1OC	S1P1 ag pot 56
Cc1cc(C)n(CCc2nc3c4ccccc4nc(SCc4ccc(C#N)cc4)n3n2)n1	none
Cc1csc2ncc(C(=O)Nc3ccc4c(c3)OCCO4)c(=O)n12	RORA act 97
CCOC(=O)N1CCN(CCC(=O)c2ccc(Cl)cc2)CC1	M1 antag -0.81, M1 ag 3.4
O=C1CCc2nc3sc4c(c3c(=O)n2N1)CCCC4	none
CCN(CC)c1ccc(NC(=O)c2cccc(C)c2OC)c(C)c1	SF1 activator 66, RORA act 73 (no result: S1P1 ag pot)
Cc1c(C(=O)OCC2CCCO2)[nH]c2c1C(=O)CC(c1ccco1)C2 (stereo not given)	RORA act 56
N#CCc1ccc(NC(=O)Nc2cccc(Cl)c2)cc1	SF1 activator 79
O=C(c1cccs1)N1CCN(C2CCCCC2)CC1	none
CCOc1cc(N2CCOCC2)c(OCC)cc1NS(=O)(=O)c1ccc(Cl)s1	RORA act 79
CCOc1ccc(C2CC(c3ccc(F)cc3)n3ncnc3N2)cc1 (stereo not given)	none
CCCCn1c(N)c(N(CCC(C)C)C(=O)CSc2nnc(C)s2)c(=O)[nH]c1=O	none
CCOC(=O)C1CCN(c2ncnc3c2oc2ccccc23)CC1	S1P1 ag pot 97
Cc1nn(C(=O)c2cccs2)c(N)c1-c1ccccc1	SF1 activator 54, RORA act 57
Cc1c(N=CC=Nc2c(C)n(C)n(-c3ccccc3)c2=O)c(=O)n(-c2ccccc2)n1C	none (no result: M1 antag, M1 ag)
CCOC(=O)c1c(C)n(C)c2ccc(OC)c(NC(=O)CN3CCN(C(=O)c4ccco4)CC3)c12	none
O=C(Cn1cnnn1)Nc1ccccc1Cc1ccccc1	none
COc1ccc(OC)c2sc(NC(=O)c3ccc(Br)s3)nc12	SF1 activator 53
Cc1cc(C)cc(N(CC(=O)N2CCN(Cc3ccccc3)CC2)S(=O)(=O)c2c(C)noc2C)c1	none
Cc1cc(C(=O)NCc2cc(C)n(C)n2)sc1-c1ccccc1	M1 ag 3
CCOc1ccc(C)cc1S(=O)(=O)n1ccc(C)n1	none (no result: S1P1 ag pot)
CCOC(=O)Nc1cccc(NC(=O)c2cc(OC)cc(OC)c2)c1	none (no result: S1P1 ag pot)
O=C1CCC(=O)N1c1nc2n(n1)C(c1ccccc1)C=C(c1ccc(Br)cc1)N2 (stereo not given)	M1 ag 26
Cc1ccc(NC(=O)c2noc3c2CCCCC3)cc1C	none
Cc1ccc2c(c1)c1ncnc(N3CCC4(CC3)OCCO4)c1n2C	SF1 activator 67, RORA act 62
O=C(NCCc1ccccc1)c1noc2c1CCCCC2	SF1 activator 60
COc1ccc2nc(NC(=O)CCc3nc(-c4ccccc4F)no3)sc2c1	none
COc1cc(CN2CCN(S(=O)(=O)c3ccc(NC(C)=O)cc3)CC2)cc(OC)c1O	none
CCc1ccc(NC(=O)c2cccnc2)cc1	none
COC(=O)c1ccc(NC(=O)c2cccc(OC)c2)cc1	RORA act 49
CCC(CCC(=O)Nc1ccn(-c2ccccc2)n1)C(=O)O (stereo not given)	none
O=C(NCc1ccccn1)Nc1cccc(Cl)c1	SF1 activator 63
CCOC(=O)c1c(C)[nH]c(C(=O)Cn2nnc(-c3ccc(Cl)cc3)n2)c1C	none
CCN(CC)C(=O)Oc1ccc2c(=O)c(-c3ccccc3)coc2c1	RORA act 82
CC1(C)CC(NC(=O)C23CCC(C)(/C(=N/O)C2)C3(C)C)CC(C)(C)N1 (stereo not given)	none
CCN(C(=O)COC(=O)c1cc(C)n(-c2ccc(F)cc2)c1C)C1CCS(=O)(=O)C1 (stereo not given)	none
C/C(N)=C(/C#N)C(=O)COC(=O)c1cc(C)n(-c2ccc(F)cc2)c1C	SF1 activator 65, RORA act 67
CC(=O)Nc1ccc(C(=O)OCCC(C)C)cc1	RORA act 51
COc1ccc(C(=O)COC(=O)CCn2nnc(-c3cccs3)n2)cc1	none
Cc1c(NC(=O)CCC2CCCCC2)c(=O)n(-c2ccccc2)n1C	none (no result: S1P3 ag, S1P1 ag pot)
S=C(c1ccc(-c2cccc(Cl)c2)o1)N1CCOCC1	RORA act 61
O=C(NC1CCCC1)c1cc(-c2cccs2)on1	RORA act 109
O=C(NCCOC(=O)C1COc2ccccc2O1)c1cccnc1 (stereo not given)	none
Nc1nnc(SCCOc2ccc(Br)cc2)s1	none
Cc1cccc(C)c1NC(=O)Nc1cccs1	none
CC(C)(C)c1cc(NC(=O)c2cccnc2)no1	SF1 activator 75
Cn1c(NC(=O)CCc2ccccc2)cc(=O)n(C)c1=O	SF1 activator 56, RORA act 60
Fc1ccc(Cc2nnc(-c3cccs3)o2)cc1	RORA act 63
Cc1ccc(C(=O)Nc2ccc3c(c2)CCC3)o1	SF1 activator 59
O=C(CCNc1ccccc1)c1ccc2c(c1)OCO2	SF1 activator 62
COC(=O)c1ccc(NC(=O)Cn2nnc3ccccc32)cc1	SF1 activator 76
Cc1ccc(C(C)C)c(OCc2ccc(-c3nnco3)cc2)c1	S1P1 ag pot 98
CCCC(=O)Nc1ccc2oc(-c3ccc(OC)c(Br)c3)nc2c1	SF1 activator 62, S1P1 ag pot 98, RORA act 80
COc1cccc(OCc2nnc(SCC(=O)OCc3ccccc3)o2)c1	RORA act 49
CC(C)(C)c1cc(NC(=O)C2CCCO2)no1 (stereo not given)	SF1 activator 70
Cc1cc(C)c(C)c(OCc2nc(-c3cccnc3)no2)c1	none
COc1ccc(CCNC(=O)c2nnn(-c3ccc4c(c3)OCCO4)c2N)cc1OC	none (no result: M1 antag, M1 ag)
CSc1ncccc1C(=O)OCc1ccccc1F	RORA act 89
COc1cccc(NC(=O)CCN2CCN(C)CC2)c1	none (no result: M1 antag, M1 ag)
Cc1cccn2c(=O)c3cc(C(=O)NCCN4CCOCC4)c(=N)n(CCc4ccccc4)c3nc12	none
O=C(CN1CCOCC1)NCC12CC3CC(CC(C3)C1)C2	none

Assay outcomes (PubChem BioAssay)
